Reference: ChEMBL document CHEMBL1138269, “Antimicrobial lexitropsins containing amide, amidine, and alkene linking groups” (J Med Chem, 2007)
Converted amounts (≈) assume the structure as drawn.

Tests used:
Format in all cases: functional
Staphylococcus aureus [1] = assay: Antibacterial activity against methicillin-resistant Staphylococcus aureus clinical isolate 5
Outline: (§1)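 Broth microdilution MIC against clinical S. aureus isolates (incl. MRSA), run per NCCLS guidelines in 96-well plates. Test sample dissolved in sterile water to a 200 µg mL-1 working concentration, then doubling dilutions in Mueller-Hinton broth. Incubated at 37 °C, growth read visually plus resazurin indicator. MIC reported in µg/mL.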

Staphylococcus aureus [2] = assay: Antibacterial activity against methicillin-resistant Staphylococcus aureus clinical isolate 4; outline: as §1
Enterococcus faecalis = assay: Antibacterial activity against Streptococcus faecalis NCTC 775
Outline: (§2)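 Broth microdilution in Mueller-Hinton broth. Samples were dissolved in sterile water to 200 µg mL-1 as the working solution and doubling dilutions were made across rows. Plates were incubated at 37 °C and inspected visually, with resazurin added as growth indicator. MIC reported in µg mL-1.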

Staphylococcus aureus [3] = assay: Antibacterial activity against methicillin-resistant Staphylococcus aureus clinical isolate 1; outline: as §1
[4] = tested on: Mycolicibacterium fortuitum; assay: Antibacterial activity against Mycobacterium fortuitum NCTC 10394; outline: as §2
Staphylococcus aureus [5] = assay: Antibacterial activity against methicillin-resistant Staphylococcus aureus clinical isolate 3; outline: as §1
Staphylococcus aureus [6] = assay: Antibacterial activity against methicillin-sensitive Staphylococcus aureus NCTC 6571; outline: as §2
Staphylococcus aureus [7] = assay: Antibacterial activity against methicillin-resistant Staphylococcus aureus clinical isolate 2; outline: as §1
Aspergillus niger = assay: Antifungal activity against Aspergillus niger IMI 149007
Outline: (§3)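 Antifungal microdilution in Sabouraud broth. Test sample at 200 µg mL-1 working solution in sterile water was serially doubled down successive rows. Incubation was at 25 °C, followed by visual growth check and addition of resazurin indicator. Read-out is MIC in µg mL-1.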

Candida albicans = assay: Antifungal activity against Candida albicans NCPF 3179; details: Candida albicans; read-out: MIC; outline: as §3
[8] = Enterococcus faecalis, NCTC 775, read-out: MIC
[9] = Staphylococcus aureus, NCTC 6571, read-out: MIC

Row | Structure (SMILES) | MIC (Staphylococcus aureus [1]) [µg/mL] | MIC (Staphylococcus aureus [2]) [µg/mL] | MIC (Enterococcus faecalis; [8]) [µg/mL] | MIC (Staphylococcus aureus [3]) [µg/mL] | MIC [4] [µg/mL] | MIC (Staphylococcus aureus [5]) [µg/mL] | MIC (Staphylococcus aureus [6]; [9]) [µg/mL] | MIC (Staphylococcus aureus [7]) [µg/mL] | MIC (Aspergillus niger) [µg/mL] | MIC (Candida albicans) [µg/mL] | MIC (Enterococcus faecalis) [µg/mL] | MIC (Staphylococcus aureus [6]) [µg/mL]
1 | CC(C)CCc1sc(NC(=O)c2cc3ccccc3cn2)nc1C(=O)Nc1cc(C(=O)NCCCN(C)C)n(C)c1 | 32 (≈ 55.6 µM) | 32 (≈ 55.6 µM) | > 50 | 32 (≈ 55.6 µM) | > 50 | 32 (≈ 55.6 µM) | > 50 | 32 (≈ 55.6 µM) | > 50 | > 50 | – | –
2 | COc1cccc(C(=N)Nc2cc(C(=O)Nc3cc(C(=O)Nc4cc(C(=O)NCCc5ccccn5)n(C)c4)n(C)c3)n(C)c2)c1 | > 64 | > 64 | > 50 | > 64 | > 50 | > 64 | 50 (≈ 80.4 µM) | > 64 | > 50 | > 50 | – | –
3 | COc1cccc(/C=C/c2ccc(C(=O)Nc3cc(C(=O)Nc4cc(C(=O)NCCCN(C)C)n(C)c4)n(C)c3)cc2)c1 | 6.25 (≈ 10.7 µM) | 6.25 (≈ 10.7 µM) | > 50 | 6.25 (≈ 10.7 µM) | > 50 | 6.25 (≈ 10.7 µM) | 6 (≈ 10.3 µM) | 6.25 (≈ 10.7 µM) | 50 (≈ 85.8 µM) | > 50 | – | –
4 | COc1cccc(/C=C/c2ccc(C(=O)Nc3cc(C(=O)Nc4cc(C(=O)NCCN5CCOCC5)n(C)c4)n(C)c3)cc2)c1 | 4 (≈ 6.55 µM) | 4 (≈ 6.55 µM) | 50 (≈ 81.9 µM) | 2 (≈ 3.27 µM) | > 50 | 4 (≈ 6.55 µM) | 6 (≈ 9.82 µM) | 4 (≈ 6.55 µM) | > 50 | > 50 | – | –
5 | CN(C)CCCNC(=O)c1cc(NC(=O)c2cc(NC(=O)c3ccc(/C=C/c4ccncc4)cc3)cn2C)cn1C | > 64 | > 64 | 25 (≈ 45.2 µM) | 16 (≈ 28.9 µM) | > 50 | 64 (≈ 116 µM) | 50 (≈ 90.3 µM) | 32 (≈ 57.8 µM) | > 50 | > 50 | – | –
6 | Cn1cccc1/C=C/c1ccc(C(=O)Nc2cc(C(=O)Nc3cc(C(=O)NCCN4CCOCC4)n(C)c3)n(C)c2)cc1 | 16 (≈ 27.4 µM) | 16 (≈ 27.4 µM) | 13 (≈ 22.3 µM) | 4 (≈ 6.85 µM) | > 50 | 16 (≈ 27.4 µM) | 3 (≈ 5.14 µM) | 16 (≈ 27.4 µM) | > 50 | > 50 | – | –
7 | COc1cccc(C(=N)Nc2cc(C(=O)Nc3cc(C(=O)Nc4nc(C(=O)NCCN5CCOCC5)c(C(C)C)s4)n(C)c3)n(C)c2)c1 | 32 (≈ 47.4 µM) | 32 (≈ 47.4 µM) | > 50 | 16 (≈ 23.7 µM) | > 50 | 32 (≈ 47.4 µM) | > 50 | 64 (≈ 94.7 µM) | > 50 | > 50 | – | –
8 | Cn1cc(NC(=O)c2cc(NC(=O)c3cc(/C=C/c4cnc5ccccc5c4)cn3C)cn2C)cc1C(=O)NCCN1CCOCC1 | 16 (≈ 25.2 µM) | > 64 | > 50 | 4 (≈ 6.3 µM) | > 50 | > 64 | > 50 | > 64 | > 50 | > 50 | – | –
9 | CSc1ccc(/C=C/c2ccc(C(=O)Nc3cc(C(=O)Nc4cc(C(=O)NCCN5CCOCC5)n(C)c4)n(C)c3)cn2)cc1 | 0.5 (≈ 0.796 µM) | 1 (≈ 1.59 µM) | > 50 | 0.5 (≈ 0.796 µM) | > 50 | 2 (≈ 3.19 µM) | 6 (≈ 9.56 µM) | 4 (≈ 6.37 µM) | > 50 | > 50 | – | –
10 | Cn1cc(NC(=O)c2cc(NC(=O)c3cc(/C=C/c4ccc5ccccc5n4)cn3C)cn2C)cc1C(=O)NCCN1CCOCC1 | 16 (≈ 25.2 µM) | 32 (≈ 50.4 µM) | 13 (≈ 20.5 µM) | 4 (≈ 6.3 µM) | > 50 | 64 (≈ 101 µM) | 13 (≈ 20.5 µM) | 64 (≈ 101 µM) | > 50 | > 50 | – | –
11 | CN(C)CCCNC(=O)c1cc(NC(=O)c2cc(NC(=O)c3ccc(/C=C/c4cnc5ccccc5c4)cc3)cn2C)cn1C | 25 (≈ 41.4 µM) | 25 (≈ 41.4 µM) | 13 (≈ 21.5 µM) | 25 (≈ 41.4 µM) | > 50 | 25 (≈ 41.4 µM) | 32 (≈ 53 µM) | 25 (≈ 41.4 µM) | > 50 | > 50 | – | –
12 | Cn1cc(NC(=O)c2cc(NC(=O)c3ccc(/C=C/c4cccnc4)cc3)cn2C)cc1C(=O)NCCN1CCOCC1 | 1 (≈ 1.72 µM) | 8 (≈ 13.8 µM) | 35 (≈ 60.2 µM) | 2 (≈ 3.44 µM) | > 50 | 4 (≈ 6.88 µM) | 35 (≈ 60.2 µM) | 8 (≈ 13.8 µM) | > 50 | > 50 | – | –
13 | Cn1cc(NC(=O)c2cc(NC(=O)c3ccc(/C=C/c4ccncc4)cc3)cn2C)cc1C(=O)NCCN1CCOCC1 | 0.5 (≈ 0.86 µM) | 1 (≈ 1.72 µM) | 25 (≈ 43 µM) | 0.5 (≈ 0.86 µM) | > 50 | 1 (≈ 1.72 µM) | 2 (≈ 3.44 µM) | 2 (≈ 3.44 µM) | > 50 | 50 (≈ 86 µM) | – | –
14 | CC(C)CCc1sc(NC(=O)c2cc(NC(=O)c3cc4ccccc4cn3)cn2C)nc1C(=O)NCCCN(C)C | > 64 | > 64 | 50 (≈ 86.8 µM) | > 64 | > 50 | > 64 | 50 (≈ 86.8 µM) | > 64 | > 50 | > 50 | – | –
15 | Cn1cc(NC(=O)c2cc(NC(=O)c3ccc(/C=C/c4nc5ccccc5o4)cc3)cn2C)cc1C(=O)NCCN1CCOCC1 (stereo in doubt; 79) | 1 (≈ 1.61 µM) | 1 (≈ 1.61 µM) | – | 1 (≈ 1.61 µM) | > 50 | 1 (≈ 1.61 µM) | – | 16 (≈ 25.7 µM) | > 50 | > 50 | 25 (≈ 40.2 µM) | 13 (≈ 20.9 µM)
16 | CC(C)CCn1cc(NC(=O)c2cc(NC(=O)c3cccc(Cl)c3)cn2C)cc1C(=O)Nc1cc(C(=O)NCCCN(C)C)n(C)c1 | 16 (≈ 24.1 µM) | 16 (≈ 24.1 µM) | 6 (≈ 9.05 µM) | 16 (≈ 24.1 µM) | > 50 | 16 (≈ 24.1 µM) | 13 (≈ 19.6 µM) | 16 (≈ 24.1 µM) | > 50 | > 50 | – | –
17 | Cn1cc(NC(=O)c2cc(NC(=O)c3cc(NC(=O)c4cccc(Cl)c4)cn3C)cn2C)cc1C(=O)NCCc1ccccn1 | > 64 | > 64 | > 50 | > 64 | > 50 | > 64 | > 50 | > 64 | > 50 | > 50 | – | –
18 | COc1cccc(/C=C/c2cccc(C(=O)Nc3cc(C(=O)Nc4nc(C(=O)NCCCN(C)C)c(CCC(C)C)s4)n(C)c3)c2)c1 | 32 (≈ 48.7 µM) | 32 (≈ 48.7 µM) | > 50 | 32 (≈ 48.7 µM) | > 50 | 32 (≈ 48.7 µM) | > 50 | 32 (≈ 48.7 µM) | > 50 | > 50 | – | –
19 | CC(C)CCc1sc(NC(=O)c2cc(NC(=O)c3cc(/C=C/c4ccc([N+](=O)[O-])cc4)cn3C)cn2C)nc1C(=O)NCCCN(C)C | > 64 | > 64 | > 50 | > 64 | > 50 | > 64 | > 50 | > 64 | > 50 | > 50 | – | –
20 | COc1cccc(/C=C/c2cc(C(=O)Nc3cc(C(=O)Nc4cc(C(=O)NCCCN(C)C)n(C)c4)n(C)c3)n(C)c2)c1 | 32 (≈ 54.6 µM) | 32 (≈ 54.6 µM) | 25 (≈ 42.7 µM) | 32 (≈ 54.6 µM) | > 50 | 32 (≈ 54.6 µM) | > 50 | 32 (≈ 54.6 µM) | > 50 | 50 (≈ 85.4 µM) | – | –
21 | CN(C)CCCNC(=O)c1cc(NC(=O)c2cc(NC(=O)c3cc(NC(=N)c4ccc5ccccc5n4)cn3C)cn2C)cn1C | > 64 | > 64 | 50 (≈ 80.3 µM) | > 64 | > 50 | > 64 | > 50 | > 64 | 50 (≈ 80.3 µM) | 50 (≈ 80.3 µM) | – | –
22 | CC(C)c1sc(NC(=O)c2cc(NC(=O)c3cc(NC(=O)c4cccc(Cl)c4)cn3C)cn2C)nc1C(=O)NCCCN(C)C | 2 (≈ 3.06 µM) | 0.5 (≈ 0.765 µM) | 6 (≈ 9.19 µM) | 11 (≈ 16.8 µM) | > 50 | 11 (≈ 16.8 µM) | 13 (≈ 19.9 µM) | 11 (≈ 16.8 µM) | > 50 | > 50 | – | –
23 | COc1cccc(C(=O)Nc2cc(C(=O)Nc3cc(C(=O)Nc4nc(C(=O)NCCCN(C)C)c(C(C)C)s4)n(C)c3)n(C)c2)c1 | 32 (≈ 49.3 µM) | 32 (≈ 49.3 µM) | 25 (≈ 38.5 µM) | 16 (≈ 24.7 µM) | > 50 | 32 (≈ 49.3 µM) | 25 (≈ 38.5 µM) | 32 (≈ 49.3 µM) | > 50 | > 50 | – | –
24 | CC(C)c1sc(NC(=O)c2cc(NC(=O)c3cc(NC(=O)c4ccc5c(c4)OCO5)cn3C)cn2C)nc1C(=O)NCCCN(C)C | 64 (≈ 96.6 µM) | 64 (≈ 96.6 µM) | 25 (≈ 37.7 µM) | 8 (≈ 12.1 µM) | > 50 | 64 (≈ 96.6 µM) | 13 (≈ 19.6 µM) | 64 (≈ 96.6 µM) | > 50 | > 50 | – | –
25 | CN(C)CCCNC(=O)c1cc(NC(=O)c2cc(NC(=O)c3cc(/C=C/c4ccc([N+](=O)[O-])cc4)cn3C)cn2C)cn1C | > 64 | > 64 | 50 (≈ 83.2 µM) | > 64 | > 50 | > 64 | 50 (≈ 83.2 µM) | > 64 | > 50 | > 50 | – | –
